Assay results from ChEMBL document CHEMBL1127471, “Tricyclic analogues of acyclovir and ganciclovir. Influence of substituents in the heterocyclic moiety on the antiviral activity” (1994).
Values after ≈ are worked out from the molar mass of the structure shown.

Key:
Format in all cases: functional
Vaccinia virus = assay: The minimum inhibitory concentration was measured on E6SM cells against Vaccinia virus; settings: Orthopoxvirus vaccinia
Summary of the method: (§1)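 Antiviral endpoint was the concentration reducing virus-induced cytopathicity by 50% in […] cell cultures. Values are means of two to six independent determinations.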

[1] = The minimum inhibitory concentration was measured against Herpes simplex virus type 1 (KOS strain) on E6SM cells; settings: Human alphaherpesvirus 1; summary of the method: as §1
E6SM = assay: The minimum inhibitory concentration was measured on E6SM cells for morphological alteration; settings: Homo sapiens
Summary of the method: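 In uninfected E6SM cells, the value is the concentration giving a microscopically detectable change in normal cell morphology. Values are means of two to six independent determinations.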

Human alphaherpesvirus 1 [2] = assay: The minimum inhibitory concentration was measured on E6SM cells against Herpes simplex virus type 1 (F strain); summary of the method: as §1
[3] = The minimum inhibitory concentration was measured on E6SM cells against Herpes simplex virus type 1 (McIntyre strain); settings: Human alphaherpesvirus 1; summary of the method: as §1
Human alphaherpesvirus 1 [4] = assay: The minimum inhibitory concentration was measured on E6SM cells against TK+/TK-Herpes simplex virus type 1 (VMW1837 strain); summary of the method: as §1
Human alphaherpesvirus 1 [5] = assay: The minimum inhibitory concentration was measured on E6SM cells against TK-Herpes simplex virus type 1 (B2006 strain); summary of the method: as §1
Cytomegalovirus = assay: The minimum inhibitory concentration was measured on HEL cells against Cytomegalovirus virus (Davis strain); settings: Human betaherpesvirus 5
Summary of the method: (§2)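 Antiviral endpoint was the concentration reducing virus plaque formation by 50% in HEL cell cultures. Values are means of two to six independent determinations.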

Human alphaherpesvirus 3 [6] = assay: The minimum inhibitory concentration was measured on HEL cells against Varicella zoster virus (YS strain); summary of the method: as §2
Human alphaherpesvirus 3 [7] = assay: The minimum inhibitory concentration was measured on HEL cells against TK-Varicella zoster virus (07/1 strain); summary of the method: as §2
Human betaherpesvirus 5 = assay: The minimum inhibitory concentration was measured on HEL cells against Cytomegalovirus virus (AD-169 strain); summary of the method: as §2
HEL [8] = assay: The […] was measured on HEL cells in cell growth; settings: Homo sapiens
Human alphaherpesvirus 3 [9] = assay: The minimum inhibitory concentration was measured on HEL cells against TK-Varicella zoster virus (YS-R strain); settings: Human alphaherpesvirus 3, ys-r; summary of the method: as §2
Human alphaherpesvirus 3 [10] = assay: The minimum inhibitory concentration was measured on HEL cells against Varicella zoster virus (OKA strain); settings: Human alphaherpesvirus 3, oka; summary of the method: as §2
HEL [11] = assay: The minimum inhibitory concentration was measured on HEL cells against Cytomegalovirus virus (Davis strain); (<400>100); settings: Homo sapiens; summary of the method: as §2
HEL [12] = assay: The minimum inhibitory concentration was measured on HEL cells against Cytomegalovirus virus (AD-169 strain); (<400>100); settings: Homo sapiens; summary of the method: as §2
HEL [13] = assay: The minimum inhibitory concentration was measured on HEL cells against TK-Varicella zoster virus (YS-R strain); (<400>100); settings: Homo sapiens; summary of the method: as §2
HEL [14] = assay: The minimum inhibitory concentration was measured on E6SM cells against Vesicular stomatitis virus; settings: Homo sapiens; summary of the method: as §1

Row | Structure (SMILES) | MIC (Vaccinia virus) | MIC [1] | MIC (E6SM) | MIC (Human alphaherpesvirus 1 [2]) | MIC [3] | MIC (Human alphaherpesvirus 1 [4]) | MIC (Human alphaherpesvirus 1 [5]) | MIC (Cytomegalovirus) | MIC (Human alphaherpesvirus 3 [6]) | MIC (Human alphaherpesvirus 3 [7]) | MIC (Human betaherpesvirus 5) | MIC (HEL [8]) | MIC (Human alphaherpesvirus 3 [9]) | MIC (Human alphaherpesvirus 3 [10]) | MIC (HEL [11]) | MIC (HEL [12]) | MIC (HEL [13]) | MIC (HEL [14])
1 | O=c1[nH]c(=O)n([C@H]2C[C@H](O)[C@@H](CO)O2)cc1I [IDOXURIDINE] | > 20 µg/mL | 20 µg/mL (≈ 56.5 µM) | ≥ 400 µg/mL | 7 µg/mL (≈ 19.8 µM) | 4 µg/mL (≈ 11.3 µM) | 20 µg/mL (≈ 56.5 µM) | – | – | – | – | – | – | – | – | – | – | – | –
2 | Cc1cn2c(O)c3c(nc2n1)N(COC(CO)CO)CN3 | > 175 µg/mL | 0.015 µg/mL (≈ 0.0508 µM) | > 175 µg/mL | 0.005 µg/mL (≈ 0.0169 µM) | 0.02 µg/mL (≈ 0.0677 µM) | 1.6 µg/mL (≈ 5.42 µM) | 31 µg/mL (≈ 105 µM) | > 50 µg/mL | 12 µg/mL (≈ 40.6 µM) | 15 µg/mL (≈ 50.8 µM) | > 50 µg/mL | > 200 µg/mL | 15 µg/mL (≈ 50.8 µM) | 1 µg/mL (≈ 3.39 µM) | – | – | – | –
3 | NC(=O)c1ncn([C@@H]2O[C@H](CO)[C@@H](O)[C@H]2O)n1 [RIBAVIRIN] | 28 µg/mL (≈ 115 µM) | 46 µg/mL (≈ 188 µM) | 400 µg/mL (≈ 1640 µM) | 23 µg/mL (≈ 94.2 µM) | 16 µg/mL (≈ 65.5 µM) | 115 µg/mL (≈ 471 µM) | 53 µg/mL (≈ 217 µM) | – | – | – | – | – | – | – | – | – | – | –
4 | Nc1nc2c(ncn2COC(CO)CO)c(=O)[nH]1 [GANCICLOVIR] | > 80 µg/mL | 0.003 µg/mL (≈ 0.0118 µM) | > 270 µg/mL | 0.004 µg/mL (≈ 0.0157 µM) | 0.004 µg/mL (≈ 0.0157 µM) | 0.08 µg/mL (≈ 0.313 µM) | 4.5 µg/mL (≈ 17.6 µM) | 0.9 µg/mL (≈ 3.53 µM) | 1.4 µg/mL (≈ 5.49 µM) | 1.5 µg/mL (≈ 5.88 µM) | 1.5 µg/mL (≈ 5.88 µM) | > 200 µg/mL | 1.4 µg/mL (≈ 5.49 µM) | 0.5 µg/mL (≈ 1.96 µM) | – | – | – | –
5 | Cc1cn2c(O)c3c(nc2n1)N(COCCO)C(Br)N3 (stereo not given) | > 250 µg/mL | 95 µg/mL (≈ 276 µM) | > 250 µg/mL | 150 µg/mL (≈ 436 µM) | 150 µg/mL (≈ 436 µM) | > 125 µg/mL | – | – | 220 µg/mL (≈ 639 µM) | 180 µg/mL (≈ 523 µM) | – | > 200 µg/mL | 185 µg/mL (≈ 538 µM) | 215 µg/mL (≈ 625 µM) | > 100 µg/mL | > 100 µg/mL | – | –
6 | OCCOCN1CNc2c1nc1nc(-c3ccc(-c4ccccc4)cc3)cn1c2O | > 70 µg/mL | 1.3 µg/mL (≈ 3.22 µM) | ≥ 70 µg/mL | 2 µg/mL (≈ 4.96 µM) | 0.7 µg/mL (≈ 1.74 µM) | > 55 µg/mL | – | – | 40 µg/mL (≈ 99.1 µM) | 100 µg/mL (≈ 248 µM) | – | > 200 µg/mL | – | 65 µg/mL (≈ 161 µM) | > 100 µg/mL | > 100 µg/mL | > 100 µg/mL | –
7 | CC(C)(C)c1cn2c(O)c3c(nc2n1)N(COCCO)CN3 | > 250 µg/mL | 4.5 µg/mL (≈ 14.6 µM) | > 250 µg/mL | 4 µg/mL (≈ 13 µM) | 2 µg/mL (≈ 6.51 µM) | > 125 µg/mL | – | – | 2.2 µg/mL (≈ 7.16 µM) | 40 µg/mL (≈ 130 µM) | – | 167 µg/mL (≈ 543 µM) | 127 µg/mL (≈ 413 µM) | 1 µg/mL (≈ 3.25 µM) | > 100 µg/mL | > 100 µg/mL | – | > 125 µg/mL
8 | O=c1[nH]c(=O)n([C@H]2C[C@H](O)[C@@H](CO)O2)cc1/C=C/Br [BRIVUDINE] | 0.22 µg/mL (≈ 0.66 µM) | 0.003 µg/mL (≈ 0.00901 µM) | > 350 µg/mL | 0.005 µg/mL (≈ 0.015 µM) | 0.006 µg/mL (≈ 0.018 µM) | 52 µg/mL (≈ 156 µM) | 15 µg/mL (≈ 45 µM) | > 20 µg/mL | 0.003 µg/mL (≈ 0.00901 µM) | 17.5 µg/mL (≈ 52.5 µM) | > 20 µg/mL | 60 µg/mL (≈ 180 µM) | 20 µg/mL (≈ 60 µM) | 0.005 µg/mL (≈ 0.015 µM) | – | – | – | –
